ChEMBL document CHEMBL3393035, “Novel agonists of benzodiazepine receptors: design, synthesis, binding assay and pharmacological evaluation of 1,2,4-triazolo[1,5-a]pyrimidinone and 3-amino-1,2,4-triazole derivatives” (Bioorg Med Chem, 2015)
Activity calls are given as the source filed them. The calls are words filed in the database; no cut-off is given here.

Experiments:
[1] = Displacement of [3H]-flumazenil from benzodiazepine receptor in Sprague-Dawley rat brain cortical membranes incubated for 35 mins
In short: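 Rat cortex membranes: homogenized in ice-cold 30 mM Tris-HCl pH 7.4, washed by repeated centrifugation at 4°C, 37°C 30 min preincubation, stored -20°C. 100 µg membrane protein in 50 mM Tris-HCl pH 7.4 with 8.6×10^-5 nmol [3H]-flumazenil plus increasing competitor, 0.5 mL, 30°C 35 min; stopped by centrifugation. NSB with 100 µM diazepam; triplicates; IC50 by nonlinear regression.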

Mus musculus [2] = assay: Induction of anterograde amnesia in NMRI albino mouse assessed as reduction in latency to enter dark compartment at 1 mg/kg, ip by passive avoidance test; type: functional, organism-based; design: dose 1 mg/kg
In short: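 Male NMRI mice (18-22 g), n=8 per group, received midazolam i.p. in distilled water, 5 ml/kg. In the passive avoidance test, mice were placed in the lit compartment on the testing day, 24 h later, and latency to enter the dark compartment was recorded. Data are mean + SEM.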

Mus musculus [3] = assay: Anticonvulsant activity in ip dosed NMRI mouse assessed as reduction in PTZ-induced lethal convulsion dosed 30 mins before PTZ injection and measured 30 mins post PTZ challenge; type: functional
In short: (§1)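 Male NMRI mice (18-22 g) were given drug i.p. at 5 ml/kg in DMSO:water (1:10), 30 min before PTZ 100 mg/kg i.p. (in water). Mice were watched for 30 min after PTZ and deaths were counted.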

Mus musculus [4] = assay: Anticonvulsant activity in ip dosed NMRI mouse assessed as reduction in MES-induced seizures by measuring occurrence of hind limb tonic extensions dosed 30 mins before MES injection and measured 30 mins post MES challenge; type: functional; details: Hindlimb
In short: (§2)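 Male NMRI mice (18-22 g) were given drug i.p. at 5 ml/kg in DMSO:water (1:10), 30 min before maximal electroshock (60 Hz, 37.2 mA, 0.25 s). The read-out was occurrence of hind limb tonic extension.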

Mus musculus [5] = assay: Anticonvulsant activity in ip dosed NMRI mouse assessed as reduction in PTZ-induced lethal convulsion dosed 30 mins before PTZ injection and co-treated with BZD antagonist flumazenil and measured 30 mins post PTZ challenge; type: functional, organism-based; in short: as §1
Mus musculus [6] = assay: Anticonvulsant activity in ip dosed NMRI mouse assessed as reduction in MES-induced seizures by measuring occurrence of hind limb tonic extensions dosed 30 mins before MES injection and co-treated with 10 mg/kg BZD antagonist flumazenil and measured 30 mins post MES challenge; type: functional, organism-based; design: dose 10 mg/kg; details: Hindlimb; in short: as §2
Mus musculus [7] = assay: Induction of anterograde amnesia in NMRI albino mouse assessed as reduction in latency to enter dark compartment at 0.325 to 2.5 mg/kg, ip by passive avoidance test; type: functional, organism-based
In short: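 Male NMRI mice (18-22 g) dosed i.p. in DMSO:water 1:10 (5 ml/kg), 30 min before the test; midazolam 1 mg/kg i.p. in water as reference. On the testing day, 24 h after training, each mouse is placed in the lit compartment and latency to enter the dark compartment is recorded. n=8 per group, mean + SEM.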

Mus musculus [8] = assay: Hypnotic effect in NMRI albino mouse assessed as potentiation of pentobarbital sleeping time by measuring duration of loss of righting reflex at 0.625 mg/kg, ip dosed 30 mins before pentobarbital challenge; type: functional, organism-based; design: dose 0.625 mg/kg
In short: (§3)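 Male NMRI mice, 18-22 g, 12 weeks old. Test agent and flumazenil (10 mg/kg) in DMSO:water 1:10, 5 ml/kg i.p., 30 min before pentobarbital 65 mg/kg i.p. (in water). Sleep time is the duration of loss of righting reflex. Mice kept on an electric blanket to prevent hypothermia. n=8 per group, mean + SEM.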

Mus musculus [9] = assay: Hypnotic effect in NMRI albino mouse assessed as potentiation of pentobarbital sleeping time by measuring duration of loss of righting reflex dosed intraperitoneally 30 mins before pentobarbital challenge; type: functional; in short: as §3
Mus musculus [10] = assay: Hypnotic effect in NMRI albino mouse assessed as potentiation of pentobarbital sleeping time by measuring duration of loss of righting reflex at 1.25 to 5 mg/kg, ip co-treated with 10 mg/kg BZD receptor antagonist flumazenil; type: functional, organism-based; in short: as §3
Mus musculus [11] = assay: Toxicity in NMRI albino mouse at 50 mg/kg, ip assessed as induction of toxic reactions measured after 24 hrs post dose; type: organism-based; design: dose 50 mg/kg, route intraperitoneal; details: in vivo
In short: (§4)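 Ten randomly selected male NMRI mice given single i.p. doses of 50 or 150 mg/kg in DMSO:water 1:10 (5 ml/kg), then observed for 24 h for toxic reactions, sedation and hypnosis.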

Mus musculus [12] = assay: Toxicity in NMRI albino mouse at 150 mg/kg, ip assessed as induction of toxic reactions measured after 24 hrs post dose; type: organism-based; design: dose 150 mg/kg, route intraperitoneal; details: in vivo; in short: as §4
Mus musculus [13] = assay: Toxicity in NMRI albino mouse at 50 mg/kg, ip assessed as induction sedation measured after 24 hrs post dose; type: organism-based; design: dose 50 mg/kg, route intraperitoneal; details: in vivo; in short: as §4
Mus musculus [14] = assay: Toxicity in NMRI albino mouse at 150 mg/kg, ip assessed as induction sedation measured after 24 hrs post dose; type: organism-based; design: dose 150 mg/kg, route intraperitoneal; details: in vivo; in short: as §4
Mus musculus [15] = assay: Toxicity in NMRI albino mouse at 50 mg/kg, ip assessed as induction hypnosis measured after 24 hrs post dose; type: organism-based; design: dose 50 mg/kg, route intraperitoneal; details: in vivo; in short: as §4
Mus musculus [16] = assay: Toxicity in NMRI albino mouse at 150 mg/kg, ip assessed as induction hypnosis measured after 24 hrs post dose; type: organism-based; design: dose 150 mg/kg, route intraperitoneal; details: in vivo; in short: as §4
Mus musculus [17] = assay: Hypnotic effect in NMRI albino mouse assessed as potentiation of pentobarbital sleeping time by measuring duration of loss of righting reflex at 1 mg/kg, ip dosed 30 mins before pentobarbital challenge; type: functional, organism-based; design: dose 1 mg/kg
In short: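 Male NMRI mice (18-22 g), n=8 per group, received diazepam i.p. in DMSO:water (1:10), 5 ml/kg. Pentobarbital 65 mg/kg i.p. followed 30 min later. Sleep time was the duration of loss of righting reflex; mice were kept on an electric blanket against hypothermia. Data are mean + SEM.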

Cc1cc(=O)n2nc(-c3ccccc3)n(Cc3ccccc3)c2n1
IC50 [1]: 2.39 nM
Ki [1]: 1.46 nM

Cc1ncc2n1-c1ccc(Cl)cc1C(c1ccccc1F)=NC2
Activity (Mus musculus [2]): Active

Nc1nnc(-c2ccccc2)n1Cc1ccc(F)cc1
IC50 [1]: 4.45 nM
Ki [1]: 2.73 nM

Cc1cc(=O)n2nc(-c3ccccc3)n(Cc3ccccc3Cl)c2n1
IC50 [1]: 0.68 nM
Ki [1]: 0.42 nM
ED50 (Mus musculus [3]): 56.6 mg/kg
ED50 (Mus musculus [4]): 15 mg/kg
Activity (Mus musculus [5]): inactive
Activity (Mus musculus [6]): inactive
Activity (Mus musculus [7]): Active
Activity (Mus musculus [8]): inactive
Activity (Mus musculus [9]): Dose-dependent effect
ED50 (Mus musculus [9]; ip): 5 mg/kg
Activity (Mus musculus [10]): inactive
Activity (Mus musculus [11]): Non-toxic
Activity (Mus musculus [12]): Non-toxic
Activity (Mus musculus [13]): Toxic
Activity (Mus musculus [14]): Toxic
Activity (Mus musculus [15]): Toxic
Activity (Mus musculus [16]): Toxic

Nc1nnc(-c2ccccc2)n1Cc1ccccc1
IC50 [1]: 0.87 nM
Ki [1]: 0.53 nM

Cc1cc(=O)n2nc(-c3ccccc3)n(Cc3ccc(F)cc3)c2n1
IC50 [1]: 1.59 nM
Ki [1]: 0.97 nM

CN1C(=O)CN=C(c2ccccc2)c2cc(Cl)ccc21 [DIAZEPAM]
IC50 [1]: 2.5 nM
Ki [1]: 1.53 nM
ED50 (Mus musculus [3]): 0.75 mg/kg
ED50 (Mus musculus [4]): 0.74 mg/kg
Activity (Mus musculus [5]): inactive
Activity (Mus musculus [6]): inactive
Activity (Mus musculus [17]): Active

Nc1nnc(-c2ccccc2)n1Cc1ccccc1Cl
IC50 [1]: 2.24 nM
Ki [1]: 1.37 nM
